Measurements: ChEMBL document CHEMBL1687765, “NagZ inactivation prevents and reverts beta-lactam resistance, driven by AmpD and PBP 4 mutations, in Pseudomonas aeruginosa” (2010)
Converted amounts (≈) assume the structure as drawn. The source made the active and inactive calls. The calls are words filed in the database; no cut-off is given here.

Experiments:
[1] = tested on: Pseudomonas aeruginosa; assay: Antimicrobial activity against Pseudomonas aeruginosa PAO1 by Etest method; type: functional
In short: (§1)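 MICs read from Etest strips on Mueller-Hinton agar per manufacturer's instructions; agents ceftazidime, cefepime, aztreonam, piperacillin, piperacillin-tazobactam, imipenem and meropenem.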

[2] = tested on: Pseudomonas aeruginosa; assay: Antimicrobial activity against nagZ::lox gene-deficient Pseudomonas aeruginosa PAO1 by Etest method; type: functional; in short: as §1
[3] = tested on: Pseudomonas aeruginosa; assay: Antimicrobial activity against ampD::lox gene-deficient Pseudomonas aeruginosa PAO1 by Etest method; type: functional; in short: as §1
[4] = tested on: Pseudomonas aeruginosa; assay: Antimicrobial activity against ampD::lox and nagZ::lox gene-deficient Pseudomonas aeruginosa PAO1 by Etest method; type: functional; in short: as §1
[5] = tested on: Pseudomonas aeruginosa; assay: Antimicrobial activity against dacB::lox gene-deficient Pseudomonas aeruginosa PAO1 by Etest method; type: functional; in short: as §1
[6] = tested on: Pseudomonas aeruginosa; assay: Antimicrobial activity against ampD::lox gene-deficient Pseudomonas aeruginosa PAO1 harboring dacB gene by Etest method; type: functional; in short: as §1
[7] = tested on: Pseudomonas aeruginosa; assay: Antimicrobial activity against ampD::lox and nagZ::lox gene-deficient Pseudomonas aeruginosa PAO1 harboring dacB gene by Etest method; type: functional; in short: as §1
[8] = tested on: Pseudomonas aeruginosa; assay: Antimicrobial activity against ampD::lox, ampDh2::lox and ampDh3::lox gene-deficient Pseudomonas aeruginosa PAO1 by Etest method; type: functional
In short: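 Etest strips on Mueller-Hinton agar, read per manufacturer's recommendations; P. aeruginosa PAO1 triple mutant deficient in ampD, ampDh2 and ampDh3 (lox deletions). Agents tested by Etest: ceftazidime, cefepime, aztreonam, piperacillin, piperacillin-tazobactam, imipenem, meropenem.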

[9] = tested on: Pseudomonas aeruginosa; assay: Antimicrobial activity against ampD::lox, ampDh2::lox,ampDh3::lox and nagZ::lox gene-deficient Pseudomonas aeruginosa PAO1 by Etest method; type: functional; in short: as §1
[10] = tested on: Pseudomonas aeruginosa; assay: Antimicrobial activity against ampR::lox gene-deficient Pseudomonas aeruginosa PAO1 by Etest method; type: functional; in short: as §1
[11] = tested on: Pseudomonas aeruginosa; assay: Antimicrobial activity against ampC::lox gene-deficient Pseudomonas aeruginosa PAO1 by Etest method; type: functional; in short: as §1
[12] = tested on: Pseudomonas aeruginosa; assay: Antimicrobial activity against dacB::lox and nagZ::lox gene-deficient Pseudomonas aeruginosa PAO1 by Etest method; type: functional; in short: as §1
[13] = tested on: Pseudomonas aeruginosa; assay: Antimicrobial activity against Pseudomonas aeruginosa PAO1 by broth microdilution method; type: functional
In short: (§2)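 Broth microdilution MICs of ceftazidime, aztreonam and piperacillin in 100 μl cation-adjusted Mueller-Hinton broth, with or without NagZ inhibitor PUGNAc at 0.5 mM or 5 mM; measurements in triplicate.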

[14] = tested on: Pseudomonas aeruginosa; assay: Antimicrobial activity against ampD::lox gene-deficient Pseudomonas aeruginosa PAO1 by broth microdilution method; type: functional; in short: as §2
[15] = tested on: Pseudomonas aeruginosa; assay: Antimicrobial activity against dacB::lox gene-deficient Pseudomonas aeruginosa PAO1 by broth microdilution method; type: functional; in short: as §2
[16] = tested on: Pseudomonas aeruginosa; assay: Antimicrobial activity against ampD::lox gene-deficient Pseudomonas aeruginosa PAO1 harboring dacB gene by broth microdilution method; type: functional; in short: as §2
[17] = tested on: Pseudomonas aeruginosa; assay: Antimicrobial activity against Pseudomonas aeruginosa PAO1 by broth microdilution method in presence of 0.5 mM NagZ inhibitor PUGNAc; type: functional; in short: as §2
[18] = tested on: Pseudomonas aeruginosa; assay: Antimicrobial activity against ampD::lox gene-deficient Pseudomonas aeruginosa PAO1 by broth microdilution method in presence of 0.5 mM NagZ inhibitor PUGNAc; type: functional; in short: as §2
[19] = tested on: Pseudomonas aeruginosa; assay: Antimicrobial activity against dacB::lox gene-deficient Pseudomonas aeruginosa PAO1 by broth microdilution method in presence of 0.5 mM NagZ inhibitor PUGNAc; type: functional; in short: as §2
[20] = tested on: Pseudomonas aeruginosa; assay: Antimicrobial activity against ampD::lox gene-deficient Pseudomonas aeruginosa PAO1 harboring dacB gene by broth microdilution method in presence of 0.5 mM NagZ inhibitor PUGNAc; type: functional
In short: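 MICs of ceftazidime, aztreonam and piperacillin determined by broth microdilution in cation-adjusted Mueller-Hinton broth, with 0.5 mM of the N-acetyl-β-glucosaminidase (NagZ) inhibitor PUGNAc added alongside the β-lactam and untreated controls run in parallel; all measurements performed in triplicate.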

[21] = tested on: Pseudomonas aeruginosa; assay: Antimicrobial activity against Pseudomonas aeruginosa PAO1 by broth microdilution method in presence of 5 mM NagZ inhibitor PUGNAc; type: functional; in short: as §2
[22] = tested on: Pseudomonas aeruginosa; assay: Antimicrobial activity against ampD::lox gene-deficient Pseudomonas aeruginosa PAO1 by broth microdilution method in presence of 5 mM NagZ inhibitor PUGNAc; type: functional; in short: as §2
[23] = tested on: Pseudomonas aeruginosa; assay: Antimicrobial activity against dacB::lox gene-deficient Pseudomonas aeruginosa PAO1 by broth microdilution method in presence of 5 mM NagZ inhibitor PUGNAc; type: functional; in short: as §2
[24] = tested on: Pseudomonas aeruginosa; assay: Antimicrobial activity against ampD::lox gene-deficient Pseudomonas aeruginosa PAO1 harboring dacB gene by broth microdilution method in presence of 5 mM NagZ inhibitor PUGNAc; type: functional; in short: as §2
[25] = tested on: Pseudomonas aeruginosa; assay: Antimicrobial activity against Pseudomonas aeruginosa PAO1 at 1 ug/ml; type: functional, organism-based
In short: (§3)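 Population analysis: serial dilutions of overnight MH broth cultures plated on MH agar with 0, 0.5, 1, 2, 4, 8 or 16 μg/ml ceftazidime; colonies counted after 24 h as CFU at each concentration; triplicate, mean ± standard deviation.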

[26] = tested on: Pseudomonas aeruginosa; assay: Antimicrobial activity against nagZ::lox gene-deficient Pseudomonas aeruginosa PAO1 at 1 ug/ml; type: functional, organism-based; in short: as §3

Row | SMILES | MIC [1] | MIC [2] | MIC [3] | MIC [4] | MIC [5] | MIC [6] | MIC [7] | MIC [8] | MIC [9] | MIC [10] | MIC [11] | other results
1 | C[C@@H](O)[C@H]1C(=O)N2C(C(=O)O)=C(SCCNC=N)C[C@H]12 [IMIPENEM ANHYDROUS] | 2 µg/mL (≈ 6.68 µM) | 1 µg/mL (≈ 3.34 µM) | 2 µg/mL (≈ 6.68 µM) | 1 µg/mL (≈ 3.34 µM) | 2 µg/mL (≈ 6.68 µM) | 2 µg/mL (≈ 6.68 µM) | 1 µg/mL (≈ 3.34 µM) | 2 µg/mL (≈ 6.68 µM) | 1.5 µg/mL (≈ 5.01 µM) | 0.5 µg/mL (≈ 1.67 µM) | 0.5 µg/mL (≈ 1.67 µM) | 
2 | C[C@@H](O)[C@H]1C(=O)N2C(C(=O)O)=C(S[C@@H]3CN[C@H](C(=O)N(C)C)C3)[C@H](C)[C@H]12 [MEROPENEM] | 0.38 µg/mL (≈ 0.991 µM) | 0.38 µg/mL (≈ 0.991 µM) | 1 µg/mL (≈ 2.61 µM) | 0.5 µg/mL (≈ 1.3 µM) | 0.5 µg/mL (≈ 1.3 µM) | 1.5 µg/mL (≈ 3.91 µM) | 0.5 µg/mL (≈ 1.3 µM) | 1 µg/mL (≈ 2.61 µM) | 1 µg/mL (≈ 2.61 µM) | 0.25 µg/mL (≈ 0.652 µM) | 0.25 µg/mL (≈ 0.652 µM) | MIC [12]: 0.38 µg/mL (≈ 0.991 µM)
3 | CC(C)(O/N=C(\C(=O)N[C@@H]1C(=O)N2C(C(=O)[O-])=C(C[n+]3ccccc3)CS[C@H]12)c1csc(N)n1)C(=O)O [CEFTAZIDIME] | 1.5 µg/mL (≈ 2.74 µM) | 1 µg/mL (≈ 1.83 µM) | 8 µg/mL (≈ 14.6 µM) | 2 µg/mL (≈ 3.66 µM) | 24 µg/mL (≈ 43.9 µM) | 96 µg/mL (≈ 176 µM) | 4 µg/mL (≈ 7.32 µM) | 32 µg/mL (≈ 58.5 µM) | 3 µg/mL (≈ 5.49 µM) | 2 µg/mL (≈ 3.66 µM) | 1 µg/mL (≈ 1.83 µM) | MIC [13]: 2 µg/mL (≈ 3.66 µM); MIC [14]: 8 µg/mL (≈ 14.6 µM); MIC [15]: 24 µg/mL (≈ 43.9 µM); MIC [16]: 96 µg/mL (≈ 176 µM); MIC [17]: 2 µg/mL; MIC [18]: 4 µg/mL; MIC [19]: 8 µg/mL; MIC [20]: 64 µg/mL; MIC [21]: 2 µg/mL; MIC [22]: 4 µg/mL; MIC [23]: 6 µg/mL; MIC [24]: 64 µg/mL; Activity [25]: Active; Activity [26]: Active
